# Source: PubChem BioAssay
# SR-BI DiI-HDL act: activators of SR-BI mediated DiI-HDL uptake, primary screen, ldlA[mSR-BI] CHO cells, DiI fluorescence. 0.096% of 320,000 active. AID 504775, 2011. activation, % at 12.5 µM. 3 h; 100 = double the neutral-control signal;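 active = mean replicate activation of at least 60% and every replicate at or above 60%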;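 note: 0% = median plate neutral-control signal and 100% = twice that signal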
#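 Material: SR-BI-overexpressing, LDLR-lacking CHO cells; schedule: compound exposure 3 h, 37 °C; reagent: DiI-labelled HDL at 10 µg/mL final; technique: bottom-read fluorescence, 550/595 nm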
# SR-BI DiI inh: inhibitors of SR-BI mediated HDL lipid uptake, primary screen, ldlA[mSR-BI] cells, fluorescence, single point. inhibition, % at 12.5 µM. Scavenger receptor class B member 1 (Mus musculus), Q61009. 0.96% of 320,000 active. ldlA[mSR-BI] CHO cells, DiI-HDL uptake fluorescence, 3 h;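 active = mean replicate inhibition of at least 70% and a set share of replicates each scoring 70 or more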;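 note: 0% = median of neutral control wells and 100% = median of positive control wells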
# Target sequence (Q61009 whole entry, looked up): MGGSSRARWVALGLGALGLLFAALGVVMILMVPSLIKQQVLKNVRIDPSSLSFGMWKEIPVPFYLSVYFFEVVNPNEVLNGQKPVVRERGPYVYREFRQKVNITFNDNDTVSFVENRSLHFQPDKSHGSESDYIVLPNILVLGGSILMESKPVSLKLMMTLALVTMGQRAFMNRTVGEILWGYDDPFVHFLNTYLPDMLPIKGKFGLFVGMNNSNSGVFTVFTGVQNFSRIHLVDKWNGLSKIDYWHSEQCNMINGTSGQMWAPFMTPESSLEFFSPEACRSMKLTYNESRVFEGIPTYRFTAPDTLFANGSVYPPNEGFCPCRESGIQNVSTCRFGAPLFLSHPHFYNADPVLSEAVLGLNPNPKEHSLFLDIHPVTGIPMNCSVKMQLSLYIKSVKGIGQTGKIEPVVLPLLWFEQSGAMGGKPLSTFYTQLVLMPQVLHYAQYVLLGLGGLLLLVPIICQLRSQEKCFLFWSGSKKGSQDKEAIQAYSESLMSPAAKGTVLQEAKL
# CAL PDZ FP-1: CAL PDZ peptide-binding inhibitors, primary screen, biochemical, fluorescence polarization, Cer-tagged CAL PDZ, HTS. inhibition, % at 20 µM. Golgi-associated PDZ and coiled-coil motif-containing protein (Homo sapiens), Q9HD26. 0.02% of 330,000 active. AID 504414, 2011. purified CAL PDZ, TMR-peptide fluorescence polarization, 1 h;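 active = highest replicate inhibition of at least 40%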;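 note: plate controls were DMSO neutral control wells for no effect and unlabeled competitor peptide control wells for full effect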
#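 Read-out basis: mP drop reported as inhibition | Assay system: Tagged CAL PDZ protein CerCALP, purified | Benchmarks: Unlabelled peptide for full inhibition, DMSO wells as neutral | Schedule: 1 h incubation at room temperature before polarization reading | Buffer or medium: Sodium phosphate/NaCl buffer pH 7.4 with TCEP, IgG, Thesit | Doses: Single point, 20 µM | Measured by: Fluorescence polarization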
# CAL PDZ FP-2: untagged CAL PDZ binding inhibitors, primary screen, biochemical, fluorescence polarization, HTS. Golgi-associated PDZ and coiled-coil motif-containing protein (Homo sapiens), Q9HD26. purified CAL PDZ, TMR-peptide fluorescence polarization, 1 h. inhibition, % at 24.9 µM. 0.92% of 300,000 active;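 active = mean inhibition of at least 30% with at least half of replicates also reaching 30%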;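 note: 0% = DMSO neutral control and 100% = excess unlabeled competitor peptide PRC23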
# ATG4B inhibitor: ATG4B protease inhibitors, primary screen, biochemical, fluorescence, uHTS | Cysteine protease ATG4B (Homo sapiens), Q9Y4P1 | ATG4B cleavage of LC3-PLA2, NBD-HPC fluorescence, 1 h | inhibition, % at 8.33 µM | 0.51% of 340,000 active | AID 504462, 2011; in the data active = inhibition above about 40%
# The depositor's hits bear a star; · = not tested or not shown; + = active, no number. Compounds with a hit are over-represented: about 2.3% of the library has one in this group of screens.
SMILES,SR-BI DiI-HDL act,SR-BI DiI inh,CAL PDZ FP-1,CAL PDZ FP-2,ATG4B inhibitor
CCOCC(=O)Nc1cccc(OC)c1,10,-10,-1,66*,8
CCN(C(=O)CSc1nc2scc(-c3ccccc3)c2c(=O)n1N)C1CCS(=O)(=O)C1 (stereo not given),14,-14,0,1,-6
Cc1cc(N)ccc1NC(=O)CN1CCOCC1,16,-16,-1,-4,-1
CN1CCN(c2ncnc3c2c(-c2ccccc2)cn3-c2ccc(F)cc2)CC1,-9,9,-2,-1,-1
COc1ccccc1C(=O)NC(CCSC)C(=O)NNC(=O)c1ccccc1O (stereo not given),-76,76*,-1,0,6
Cc1ccc(C)c(N2CCN(CC3CCCCC3)CC2)c1,-5,5,0,·,12
CC12CC3CC1C(C(=O)O2)C3C(=O)O (stereo not given),-2,2,0,-2,8
CCCCn1c(N)c(N(CCC(C)C)C(=O)CSc2nncn2-c2ccccc2)c(=O)[nH]c1=O,-1,1,-1,48*,-24
Cc1c(NC(=O)CN2C(=O)c3ccc([N+](=O)[O-])cc3C2=O)c(=O)n(-c2ccccc2)n1C,-8,8,-1,55*,3
CCc1ccc(NC(=O)C(=O)NCC2CCCN2S(=O)(=O)c2ccccc2)cc1 (stereo not given),-5,5,-3,-5,-11
CC1CCCN(C(=O)Cn2cnc3c2c(=O)n(C)c(=O)n3C)C1 (stereo not given),22,-22,·,36*,-13
Cc1ccc(N2N=C(c3ccc(F)cc3)CC2c2ccco2)cc1 (stereo not given),-79,79*,-4,7,5
O=C(CCN1C(=O)[C@@H]2Cc3ccccc3CN2C1=O)N[C@H](C(=O)O)c1ccccc1,14,-14,-3,-3,-1
COc1ccc(-c2csc(C3=C(O)CN(C(C)C)C3=N)n2)cc1OC,-84,84*,-1,3,8
C/C(=N\Nc1cc(C)nc(-c2ccccc2)n1)c1cccc([N+](=O)[O-])c1,-77,77*,-2,-4,3
CN(Cc1ccccc1)C(=O)c1ccc(NC(=O)Cc2ccc(NC(=O)C3CCCN(C(=O)C4CC4)C3)cc2)cc1 (stereo not given),-38,38,-1,-2,1
CN=c1scc(C)n1/N=C/c1cc(Br)c(O)c(Br)c1,13,-13,·,-3,-8
Cc1cccc(C(CC(=O)NCc2ccco2)c2ccccc2)c1O (stereo not given),-35,35,0,+,2
CCN1/C(=C\C(=S)Nc2ccccc2)Sc2ccccc21,-81,81*,0,-3,-3
COC(=O)/C(=C/Nc1ccc(O)cc1)[N+](=O)[O-],14,-14,0,66*,-15
COc1cccc(-c2ccnc3[nH]n(-c4ccccc4)c(=O)c23)c1,-9,9,-1,67*,3
N#CNC(=Nc1ccc(Cl)cc1)Oc1ccccc1,12,-12,0,4,0
COc1cccc2cc(C(=O)N(Cc3ccccc3)CC3CCCO3)c(=O)oc12 (stereo not given),14,-14,-1,43*,-9
COc1cc2c(cc1OC)C(Cc1ccccc1[N+](=O)[O-])=NCC2,-11,11,-1,-4,4
CC(=O)c1cccc(OC(=O)Oc2cccc(C(C)=O)c2)c1,11,-11,0,-3,5
C=CCN1C(=O)C(=O)N(Cc2nc3ccccc3s2)C1=O,11,-11,-2,-1,-2
CCn1cc(C(=O)NP(=O)(Nc2ccc(C)cc2)Nc2ccc(C)cc2)c2ccccc21,165*,-165,-1,-3,-5
O=C(N/N=C/c1cc(Br)cc(Cl)c1O)c1ccc2c(c1)OCO2,-132,132*,-4,·,8
C/C(CC(=O)Nc1ccc(Cl)c(C(F)(F)F)c1)=N\NC(=O)c1ccccc1O,-17,17,-1,-7,15
